Where only a bound is given, the exact number is not on record here.

For test [1], the target named is T1, Fatty-acid amide hydrolase 1 (Rattus norvegicus, UniProt P97612).
T1 sequence (P97612 whole entry): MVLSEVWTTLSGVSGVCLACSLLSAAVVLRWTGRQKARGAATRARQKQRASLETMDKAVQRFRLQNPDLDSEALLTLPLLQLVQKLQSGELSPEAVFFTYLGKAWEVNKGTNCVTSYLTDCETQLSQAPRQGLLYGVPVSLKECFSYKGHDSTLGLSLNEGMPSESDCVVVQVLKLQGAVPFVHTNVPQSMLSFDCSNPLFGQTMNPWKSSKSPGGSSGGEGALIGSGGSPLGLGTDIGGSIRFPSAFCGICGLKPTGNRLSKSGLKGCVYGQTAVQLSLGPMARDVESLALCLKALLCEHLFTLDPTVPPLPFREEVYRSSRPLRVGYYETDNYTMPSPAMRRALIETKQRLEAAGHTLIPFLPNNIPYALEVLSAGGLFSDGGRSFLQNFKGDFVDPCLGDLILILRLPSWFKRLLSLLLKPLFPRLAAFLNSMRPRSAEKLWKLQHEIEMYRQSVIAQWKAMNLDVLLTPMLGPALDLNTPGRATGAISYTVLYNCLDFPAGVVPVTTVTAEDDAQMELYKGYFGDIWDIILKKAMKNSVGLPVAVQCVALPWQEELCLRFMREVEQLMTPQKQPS
Briefly: Inhibition of fatty acid amide hydrolase (FAAH) was determined using rat brain homogenates as the enzyme source and [3H]anandamide as substrate. The class given is tissue-based. The method in brief:
(§1)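 Rat brain homogenate without cerebellum, in 10 mM Tris-HCl/1 mM EDTA pH 7.6, incubated 10 min at 37 °C with compound (ethanol carrier). Substrate: anandamide 2 µM final with trace [3H]anandamide labelled in the ethanolamine, plus BSA. Stopped on ice with chloroform/methanol; [3H]ethanolamine in the aqueous phase counted. Eight concentrations from 0.5 to 100 µM, at least three experiments.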

The target of test [2] is Cannabinoid receptor 1 (Rattus norvegicus, UniProt P20272). Briefly: Binding affinity against G protein coupled Cannabinoid receptor 1 using [3H]WIN-55212-2 in rat cerebellum membranes. The class given is cell membranes, Membrane. Summed up:
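Rat cerebellum membranes washed in 50 mM Tris-HCl pH 7.4, resuspended at about 2 mg/mL protein. Incubated 90 min at 30 °C with 0.5 nM [3H]WIN55212-2 plus competitor in Tris/EDTA/MgCl2/5 mg/mL BSA buffer. Nonspecific binding defined with 10 µM SR141716A. Bound ligand separated by GF/C filtration and counted by scintillation. IC50 from curve fit, Ki by Cheng-Prusoff. Two to four experiments in triplicate.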

Test [3] is filed under the species Homo sapiens. Description: Inhibition of [3H]anandamide transport(ANT) in human lymphoma U937 cell. The conditions noted are these: U-937. The class given is functional. The method in brief: (§2)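 U937 cells (10^6/mL, RPMI 1640) preincubated 10 min at 37 °C with inhibitor, highest concentration tested 50 µM. Then [3H]anandamide 0.45 nM plus cold anandamide (100 nM final) added for 7 min. Stopped by GF/C filtration and washed with Krebs-HEPES; radioactivity counted. Nonspecific uptake measured at 4 °C. IC50 by curve fit; maximum inhibition is the % inhibition at 50 µM.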

Test [4] concerns the target Cannabinoid receptor 2 (Homo sapiens, UniProt P34972). Briefly: Binding affinity against G protein coupled human Cannabinoid receptor 2 using [3H]CP-55940 in HEK293 EBNA transfected cells. It counts as cell-based. The method in brief:
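Incubated 90 min at 30 °C with 0.3 nM [3H]CP55940 plus competitor. Filtered and counted by scintillation. IC50 from curve fit, Ki by Cheng-Prusoff. Two to four experiments in triplicate.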

Test [5] addresses T1, Fatty-acid amide hydrolase 1. Description: Maximum Inhibition of fatty acid amide hydrolase (FAAH) was determined using rat brain homogenates at concentrations ranging from 0.5 to 100 uM. Summed up: as §1
For test [6], the species on record is Homo sapiens. Briefly: Maximum Inhibition of anandamide transport(ANT) was determined against human lymphoma U937 cell at a dose of 50 uM. The class given is functional, U-937. The method in brief:
as §2

For test [7], the target named is Transient receptor potential cation channel subfamily V member 1 (Rattus norvegicus, UniProt O35433). Briefly: Binding affinity against vanilloid receptor 1 (VR1) using [3H]RTX in rat spinal cord membranes. It counts as cell membranes, Membrane. The method in brief: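 Rat spinal cord membranes (about 1 mg/mL protein) in HEPES/sucrose buffer pH 7.4 with 0.25 mg/mL BSA. Incubated 60 min at 37 °C with 25 pM [3H]RTX plus competitor; nonspecific binding defined with 1 µM RTX. Stopped on ice, α1-acid glycoprotein added, membranes pelleted and counted. Ki by Cheng-Prusoff. Two to four experiments in triplicate.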
Sequence of Transient receptor potential cation channel subfamily V member 1 (O35433 whole entry): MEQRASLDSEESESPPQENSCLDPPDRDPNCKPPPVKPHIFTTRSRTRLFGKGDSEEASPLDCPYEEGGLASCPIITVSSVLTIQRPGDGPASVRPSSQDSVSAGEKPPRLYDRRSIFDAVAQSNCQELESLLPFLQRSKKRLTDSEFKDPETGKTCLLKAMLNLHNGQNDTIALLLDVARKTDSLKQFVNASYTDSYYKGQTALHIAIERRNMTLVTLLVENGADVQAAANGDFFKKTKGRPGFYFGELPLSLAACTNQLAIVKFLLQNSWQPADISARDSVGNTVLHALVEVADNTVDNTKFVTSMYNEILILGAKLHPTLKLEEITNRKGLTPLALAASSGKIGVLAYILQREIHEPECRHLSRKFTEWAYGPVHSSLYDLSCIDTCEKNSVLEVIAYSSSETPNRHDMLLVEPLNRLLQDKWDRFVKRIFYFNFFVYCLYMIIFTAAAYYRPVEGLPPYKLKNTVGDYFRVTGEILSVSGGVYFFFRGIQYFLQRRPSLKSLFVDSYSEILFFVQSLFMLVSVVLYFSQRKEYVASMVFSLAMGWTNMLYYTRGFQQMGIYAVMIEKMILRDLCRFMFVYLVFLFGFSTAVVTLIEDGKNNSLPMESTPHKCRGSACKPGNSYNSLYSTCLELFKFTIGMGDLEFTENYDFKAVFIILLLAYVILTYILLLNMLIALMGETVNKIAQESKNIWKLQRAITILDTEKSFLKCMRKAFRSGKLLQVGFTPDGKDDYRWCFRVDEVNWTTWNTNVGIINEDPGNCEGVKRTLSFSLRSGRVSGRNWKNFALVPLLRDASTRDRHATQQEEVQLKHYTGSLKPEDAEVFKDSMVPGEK

The target of test [8] is T2, Fatty-acid amide hydrolase 1 (Rattus norvegicus) (UniProt P97612).
T2 sequence (whole entry): T1 sequence (P97612 whole entry)
Description: Maximum Inhibition of fatty acid amide hydrolase (FAAH) was determined using rat brain homogenates at 100 uM. The method in brief: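 Rat brain (minus cerebellum) homogenate in 10 mM Tris-HCl, 1 mM EDTA, pH 7.6, incubated 10 min at 37 °C with test agent or ethanol carrier. Substrate: 2 µM final anandamide with trace [3H]anandamide (ethanolamine label), 1% fatty acid free BSA. Stopped on ice plus chloroform/methanol. Aqueous-phase [3H]ethanolamine counted by scintillation. Inhibition read at 100 µM where IC50 fit failed.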

Sequence of Cannabinoid receptor 1 (P20272 whole entry): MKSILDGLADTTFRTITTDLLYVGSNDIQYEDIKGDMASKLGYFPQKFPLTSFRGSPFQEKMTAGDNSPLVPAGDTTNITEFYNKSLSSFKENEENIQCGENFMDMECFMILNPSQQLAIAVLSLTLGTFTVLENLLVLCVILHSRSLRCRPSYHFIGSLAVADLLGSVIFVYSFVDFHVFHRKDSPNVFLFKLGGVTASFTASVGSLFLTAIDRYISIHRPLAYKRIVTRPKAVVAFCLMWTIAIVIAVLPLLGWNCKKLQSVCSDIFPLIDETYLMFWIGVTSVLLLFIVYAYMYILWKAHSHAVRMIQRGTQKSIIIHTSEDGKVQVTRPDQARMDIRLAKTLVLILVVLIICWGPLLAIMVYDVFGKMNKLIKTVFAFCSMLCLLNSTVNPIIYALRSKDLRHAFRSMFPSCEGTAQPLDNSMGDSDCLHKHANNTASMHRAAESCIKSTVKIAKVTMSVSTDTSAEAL
Sequence of Cannabinoid receptor 2 (P34972 whole entry): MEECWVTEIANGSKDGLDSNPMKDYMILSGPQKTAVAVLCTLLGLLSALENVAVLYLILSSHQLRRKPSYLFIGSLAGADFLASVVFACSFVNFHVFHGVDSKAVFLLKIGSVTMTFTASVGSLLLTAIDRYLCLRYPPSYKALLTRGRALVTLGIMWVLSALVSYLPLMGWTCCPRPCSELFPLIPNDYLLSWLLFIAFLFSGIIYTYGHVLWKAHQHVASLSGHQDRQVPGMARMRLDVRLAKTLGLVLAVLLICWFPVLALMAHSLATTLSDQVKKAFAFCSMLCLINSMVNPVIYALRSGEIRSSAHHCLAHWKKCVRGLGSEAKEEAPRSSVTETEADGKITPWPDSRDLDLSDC

A word on the IC50: it is the concentration needed to halve the response being measured. A low value points to inhibition by little substance. A word on the Ki: it is a dissociation constant, usually derived from enzyme kinetics or from competition with a known ligand. A lower Ki goes with a stronger hold on the target. `CCCCC/C=C\C/C=C\C/C=C\C/C=C\CCCC(=O)N(C)Cc1ccoc1`: the values for the IC50 in test [1], in test [3] and in test [5] were more than 120 µM, 111 µM and 24 µM, respectively. The Ki in test [2] and in test [4] was more than 1000 nM each time. The Max inhibition in test [6] was more than 85%.

In test [1], `CCCCC/C=C\C/C=C\C/C=C\C/C=C\CCCC(=O)O[C@H](C)c1ccco1` came in with a half-maximal inhibitory concentration (IC50) of more than 120 µM. In addition, the results for the inhibition constant Ki in test [2], in test [4] and in test [7] were more than 1000 nM, more than 5000 nM and more than 5 µM, respectively. Further, the Max inhibition in test [8] was 19%; in test [6], 37%.

In test [1], `CCCCC/C=C\C/C=C\C/C=C\C/C=C\CCCC(=O)OC(C)c1ccco1` (stereo not given) came in with an IC50 of more than 120 µM. Besides, the figures for the Ki in test [2], in test [4] and in test [7] were more than 1000 nM, more than 1000 nM and more than 5 µM, respectively. Also, the values for the Max inhibition in test [8] and in test [6] were 45% and 70%, respectively.

As to `CCCCC/C=C\C/C=C\C/C=C\C/C=C\CCCC(=O)NCCc1ccco1`, the IC50 in test [1] is more than 120 µM; in test [3] it was 12.8 µM. The inhibition constant (Ki) was more than 5000 nM in test [2], more than 1000 nM in test [4] and more than 5 µM in test [7]. The Max inhibition was 38% in test [8] and more than 85% in test [6].

(Values after ChEMBL document CHEMBL1136766, “Design, synthesis, and biological evaluation of new inhibitors of the endocannabinoid uptake: comparison with effects on fatty acid amidohydrolase” (J Med Chem, 2003).)
